Entries after “also recorded” stand apart in the source; their conditions may differ. Read-outs that look alike come from different tables or passages of the source.
Tests used:
[1] = cited from earlier work
CYP2C9 = details: IPE 4 g/day; cited from earlier work
serum TG levels = details: IPE 4 g/day, MARINE and ANCHOR studies; cited from earlier work
Safety assessments = type: in vivo, human (healthy adult subjects); details: healthy subjects
Summary of the method: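 Open-label single-centre phase I crossover, healthy adults. Oral H+/K+ ATPase inhibitor 40-mg delayed-release capsule once daily, 1 h before breakfast, days 1–7 and 19–25. Omega-3 ethyl ester 4 g/day as two 1-g capsules twice daily with or after meals, days 12–29. Monitored adverse events, chemistry, hematology, urinalysis, blood pressure, heart rate, respiratory rate, oral temperature and physical examinations.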

CYP3A4 = details: IPE 4 g/day; cited from earlier work
CYP2C8 = details: IPE 4 g/day; cited from earlier work
[2] = biological target: cytochrome P450 (CYP) 2C19 (Homo sapiens, UniProt P33261); test: Drug-drug interaction of IPE with omeprazole, a CYP2C19 substrate; type: in vivo, human (healthy adult subjects); details: IPE 4 g/day at steady state, omeprazole 40 mg/day
Sequence of cytochrome P450 (CYP) 2C19 (P33261 whole entry): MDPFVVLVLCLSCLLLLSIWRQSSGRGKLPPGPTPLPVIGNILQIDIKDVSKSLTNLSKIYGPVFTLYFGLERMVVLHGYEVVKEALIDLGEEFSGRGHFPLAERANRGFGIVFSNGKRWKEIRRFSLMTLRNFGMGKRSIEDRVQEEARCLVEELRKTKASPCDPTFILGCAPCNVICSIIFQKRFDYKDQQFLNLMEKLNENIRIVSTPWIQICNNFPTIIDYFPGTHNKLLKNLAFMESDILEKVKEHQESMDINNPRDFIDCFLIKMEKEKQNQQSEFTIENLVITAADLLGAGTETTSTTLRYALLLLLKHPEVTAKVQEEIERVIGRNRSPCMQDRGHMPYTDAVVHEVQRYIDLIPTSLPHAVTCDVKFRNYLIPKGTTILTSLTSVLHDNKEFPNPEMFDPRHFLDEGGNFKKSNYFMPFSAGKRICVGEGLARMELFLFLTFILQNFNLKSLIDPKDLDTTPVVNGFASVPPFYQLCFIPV

[3] = healthy subjects; cited from earlier work
[4] = type: in vivo, human (healthy adult subjects); details: for K el: omeprazole 40 mg/day, mean (SD), n = 28

**Q.** For `CC/C=C\C/C=C\C/C=C\C/C=C\C/C=C\CCCC(=O)O` [EPA, eicosapentaenoic acid], which “Unesterified fraction of total EPA in plasma” value [1] is on record?
**A.** Its value is < 1%.

**Q.** What about the “Time to peak plasma concentrations of EPA” value ([1]; following oral dosing of IPE) of the same compound?
**A.** The value was “approximately 5 h”.

**Q.** What does the source list for `CC/C=C\C/C=C\C/C=C\C/C=C\C/C=C\CCCC(=O)OCC` [IPE, eicosapentaenoic acid ethyl ester]?
**A.** Effect of IPE on AUC or C max of warfarin (CYP2C9 substrate) (CYP2C9): did not display a significant effect; Effect on LDL-C levels (serum TG levels): without significantly increasing; Effect on serum TG levels (serum TG levels): significantly reduce; Safety and tolerability of co-administration of IPE with omeprazole (Safety assessments; IPE 4 g/day with omeprazole 40 mg/day): safe and well tolerated; Effect of IPE on AUC or C max of atorvastatin (CYP3A4 substrate) (CYP3A4): did not display a significant effect; Effect of IPE on AUC or C max of rosiglitazone (CYP2C8 substrate) (CYP2C8): did not display a significant effect; Effect of IPE on AUC0–24 and C max of omeprazole (CYP2C19 substrate) [2]: did not significantly change; also recorded: did not inhibit

**Q.** Which results are given for `COc1ccc2[nH]c([S+]([O-])Cc3ncc(C)c(OC)c3C)nc2c1` (centres unmarked) [Omeprazole]?
**A.** Elimination half-life [3]: 30 to 60 min; Tolerability of omeprazole alone (Safety assessments; omeprazole 40 mg/day): well tolerated; AUC(0-t) ([4]; human, plasma, po, 40 mg/day): 3610 ng·h/mL; K el ([4]; with icosapent ethyl 4 g/day (day 25)): 0.62 (0.26) L/h; K el ([4]; without IPE (day 7)): 0.56 (0.22) L/h

— paper PMC4153963 (Drugs in R&D, 2014)
